From PubChem BioAssay
STAT1 blocker – STAT1 signaling inhibition | NIH 3T3 STAT1-luciferase reporter, IFN-gamma, luminescence | inhibition, % at 5.5 µM | 200,000 compounds, 0.35% hits;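 active = inhibition above a set limit, the mean inhibition across all tested compounds plus 3 SD, cut at about 34% in these data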;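 note: 0% = IFN-gamma with DMSO and 100% = IFN-gamma with 300 µM nifuroxazide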
STAT3 act – increases IL-6 driven STAT3 reporter signal; U3A cells, IL-6 STAT3-luciferase reporter, luminescence; 100% = signal with IL-6 EC80 alone; activation (% of control), % at 5.6 µM; 190,000 compounds, 0.91% hits;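 active = activation above the screen-wide mean of compound activation plus 3 SD, cut at about 130% in these data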;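 note: 0% = background luminescence of wells with medium and substrate only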
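Material: human U3A cells carrying STAT3-luciferase construct. Measured by: reporter luminescence signal. Timing: compound 1 h, then IL-6 6 h at 37 °C.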
STAT1 act – increases IFN-gamma driven STAT1 reporter signal | NIH 3T3 STAT1-luciferase reporter, luminescence; 100% = IFN-gamma alone, no compound | activation (% of control), % at 5.5 µM | 200,000 compounds, 2.6% hits;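 active = activation above the screen-wide mean activation plus 3 SD, cut at about 130% in these data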;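 note: raw ratio to IFN-gamma control signal so 100% means no change and 0% no light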
STAT3 inh – reduces IL-6 driven STAT3 reporter signal; U3A cells, IL-6 STAT3-luciferase reporter, luminescence; host cell line lacks STAT1; inhibition, % at 5.5 µM; 190,000 compounds, 0.89% hits; AID 862;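 active = inhibition above the mean inhibition across all screened compounds plus 3 SD, cut at about 44% in these data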;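 note: 0% = DMSO only wells and 100% = 100 µM nifuroxazide control wells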
APP 5'UTR act – APP 5'UTR luciferase reporter activation; activation, % at 2 µM; 190,000 compounds, 1% hits; AID 1276; SH-SY5Y APP 5'UTR luciferase reporter, luminescence; zero percent = DMSO vehicle wells;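 active = activation above a set limit, based on mean plus 3 SD of controls, cut at about 140% in these data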
NF-kB expr up – raises NF-kB expression in human neuronal cells | NF-kB reporter expression; active compounds read high | fold change at 12.5 µM | 190,000 compounds, 1.6% hits; in the data active = fold change above about 3.3
Starred values were filed as active, the others as inactive; . = no result given. This is a sample that favours compounds with a hit; in the whole collection about 5.1% have one here.

SMILES | STAT1 blocker | STAT3 act | STAT1 act | STAT3 inh | APP 5'UTR act | NF-kB expr up
CCOCC(=O)Nc1nc2ccc(C)cc2s1 | -25.9 | 76.9 | 123.8 | 30.4 | 95.7 | 3.44*
O=C(N/N=C/c1ccccn1)c1ccc([N+](=O)[O-])cc1 | -37.0 | 93.2 | 132.7* | 10.3 | 15.9 | 1.49
C(#CCN1CCC(Cc2ccccc2)CC1)COCCOCc1ccccc1 | 3.1 | 107.7 | 97.2 | -5.1 | -25.8 | 0.89
Cc1cc([N+](=O)[O-])ccc1NC(=O)c1cccc(NC(=O)C(C)C)c1 | -13.8 | 96.7 | 110.8 | 7.5 | 19.8 | 1.85
Cc1ccc(-n2nnnc2-c2nc3ccccc3s2)cc1 | -4.8 | 101.7 | 104.3 | -4.7 | -1.1 | 1.01
c1ccc(C2=Nc3ccccc3OC2)cc1 | -34.5 | 100.3 | 131.9* | 6.6 | 12.9 | 4.78*
Cc1ccc(-n2c(C)cc(/C=C3\NC(=O)NC3=O)c2C)c(C)c1 | -12.2 | 103.6 | 111.1 | -0.4 | 15.8 | 1.36
Cc1[nH]c2ccccc2c1N=Nc1cccc(C(=O)O)c1 | -52.3 | 108.5 | 146.8* | -9.4 | 82.6 | 4.13*
O=C(COC(=O)C12CC3CC(CC(Br)(C3)C1)C2)Nc1cccnc1Cl | 1.5 | 104.8 | 98.2 | 0.4 | 10.9 | 1.29
Cc1cccc(NC(=O)c2ccc(-n3ccnc3)nc2)c1 | 2.2 | 89.1 | 98.0 | 18.9 | 12.0 | 1.08
COc1ccccc1C(=O)N(NC(=O)Oc1ccccc1)C(C)(C)C | -4.4 | 99.1 | 103.9 | -1.1 | 6.7 | 1.02
COc1ccc(-c2nc3ccccc3c(=O)o2)cc1OC | 3.4 | 92.5 | 96.9 | 19.8 | 17.1 | 1.06
O=C1C2C3C=CC(C4CC34)C2C(=O)N1c1ccc2c(c1)OCO2 (stereo unspecified) | -5.2 | 105.1 | 104.1 | 6.5 | 2.5 | 1.2
O=C(N/N=C/c1ccc(F)cc1)c1ccccc1 | -32.3 | 97.3 | 128.9* | 4.7 | 66.0 | 2.65
CCN(CC)S(=O)(=O)c1cccc(C(=O)N/N=C/c2ccccn2)c1 | -4.6 | 100.7 | 105.0 | -0.3 | 0.9 | 1.06
CCC1=NN(C(=O)Cc2ccc([N+](=O)[O-])cc2)C(O)(C(C)(C)C)C1 (stereo unspecified) | 18.6 | 96.0 | 83.1 | 5.5 | 8.0 | 3.5*
Cc1cnc(NC(=O)c2cc3c(s2)CCCC3)s1 | 41.6* | 38.3 | 61.9 | 73.5* | 172.9* | 4.13*
CCN(CC)S(=O)(=O)c1ccc(OC)c(NC(=O)Cn2cnc3c2c(=O)n(C)c(=O)n3C)c1 | -4.4 | 101.6 | 102.6 | 0.0 | -9.7 | 1.17
COc1ccc(/C=N/NC(=O)COc2ccccc2-c2ccccc2)cc1 | 6.3 | 108.9 | 94.3 | -2.6 | -96.5 | 5.31*
O=C(N/N=C/c1ccc(Br)s1)Nc1ccccc1 | -32.6 | 87.5 | 130.2* | 19.3 | 21.4 | 1.73
Oc1ccc(/C=C/c2cc(O)cc(O)c2)cc1 | 4.2 | 64.7 | 96.2 | 42.2 | 150.8* | 22.6*
Cc1nc(Nc2ccc(S(=O)(=O)N3CCCCC3C)cc2)c2nnn(Cc3ccccc3)c2n1 (stereo unspecified) | -5.6 | 95.4 | 105.0 | 3.1 | 4.7 | 0.51
Cc1oc(-c2ccccc2Cl)nc1CN1CCCCC1c1cccnc1 (stereo unspecified) | -0.2 | 113.5 | 98.5 | -13.4 | 0.9 | 1.01
Cc1ccc(-c2nc(-c3ccccn3)no2)cc1Cl | 78.6* | 15.4 | 28.1 | 99.3* | 158.7* | 0.59
O=C(COC(=O)CC(c1ccccc1)c1ccccc1)Nc1c(F)cccc1F | -3.1 | 105.7 | 102.8 | -4.2 | 2.4 | 1.17
SMILES | STAT1 blocker | STAT3 act | STAT1 act | STAT3 inh | APP 5'UTR act | NF-kB expr up
COC(=O)c1ccnc(SCC(=O)c2ccccc2)c1 | -34.7 | 104.4 | 131.7* | 3.8 | 118.6 | 2.03
Cn1c(-c2nnn(-c3ccc(F)cc3)n2)cc2ccccc21 | -51.2 | . | 149.4* | . | 159.4* | 4.14*
NC(=O)C1=C[C@@H](c2ccc(C(F)(F)F)cc2)C[C@@H](OCCCCO)O1 | 0.1 | . | 101.4 | . | -11.9 | 1.08
CN(CC(O)Cn1cnc2c1c(=O)n(C)c(=O)n2C)c1ccccc1 (stereo unspecified) | 19.8 | 97.8 | 79.9 | 9.5 | -8.7 | 1.07
CCc1nc2cc3sc(CC)nc3cc2s1 | -53.6 | 97.2 | 147.8* | 14.2 | 121.5 | 2.39
Cc1cc(C(F)(F)F)n2ncc(-c3ccc(F)cc3)c2n1 | 12.9 | 94.7 | 88.1 | 10.7 | -8.4 | 0.93
